This is a sample that favours compounds with a hit; in the whole collection about 3.6% have one here.
SENP1 FRET inh: blocks the human SENP1 SUMO protease catalytic domain | recombinant SENP1 catalytic domain, CyPet-SUMO1-YPet FRET cleavage | 0.21% of 360,000 active | Q9P0U3 | inhibition, % at 10 µM;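 active = inhibition at least 30% at 10 µM, raw YFP signal under a set limit, fluorescence ratio 0.5 to 1.5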
Target sequence (Q9P0U3 419-644 limits assumed): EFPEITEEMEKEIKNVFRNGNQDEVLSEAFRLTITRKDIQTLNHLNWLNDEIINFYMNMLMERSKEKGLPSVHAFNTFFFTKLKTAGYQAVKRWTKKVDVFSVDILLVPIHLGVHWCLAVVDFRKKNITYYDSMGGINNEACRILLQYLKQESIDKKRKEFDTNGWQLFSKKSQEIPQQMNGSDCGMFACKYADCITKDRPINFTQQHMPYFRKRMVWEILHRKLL
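Assay system – human recombinant His6-tagged SENP1 catalytic domain enzyme · Input – SENP1 enzyme, 20 pM final · Buffer or medium – Tris pH 8 buffer plus EDTA, NaCl, BME, BSA, NP40, catalase · Schedule – 50 min reaction at room temperature · Technique – FRET read of cyan and yellow fluorescence · Control set – no-enzyme wells low, DMSO-plus-enzyme wells high control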
NadD block: blocks S. aureus nicotinate mononucleotide adenylyltransferase | inhibition, % at 20 µM | 0.78% of 360,000 active | purified NadD enzyme, colorimetric absorbance read-out | AID 602399; in the data active = inhibition above about 26%
ATG4B inh: ATG4B (human) cysteine protease inhibition | Q9Y4P1 | inhibition, % at 8.33 µM | ATG4B cleavage of LC3-PLA2, NBD-HPC fluorescence, 1 h | 0.51% of 340,000 active; in the data active = inhibition above about 40%
UCH37 DUB inh: blocks the human deubiquitinase UCH37; Q9Y5K5; purified proteasome/UCH37, Ub-AMC cleavage fluorescence; inhibition, % (test concentration not listed); 0.33% of 330,000 active; AID 588478;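 active = mean inhibition over replicate wells above about 20%, limit read from the data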
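Material: Human UCH37 enzyme supplied as purified proteasome complex | Schedule: 30 min compound-proteasome preincubation then 25 min substrate reaction, room temperature | Detection: AMC fluorescence from Ub-AMC cleavage, excitation 355 nm, emission 460 nm | Benchmarks: Wells without proteasome as full block, compound-free enzyme plus substrate as uninhibited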
GRIN3A LBD mod: modulators (binders) of human NR3A ligand-binding domain | NR3A LBD differential scanning fluorimetry, Tm shift; 0% = protein alone, 100% = glycine-bound protein | Tm shift relative to glycine control, % at 25 µM | 2.5% of 340,000 active | AID 1259313;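 active = melting temperature shift of at least 10% of the positive control shift, at one fixed dose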
A number is an active result.

Fc1cccc(NC(=S)NCc2ccc(Cl)cc2)c1 was read as SENP1 FRET inh inactive, NadD block inactive, ATG4B inh inactive, UCH37 DUB inh inactive and GRIN3A LBD mod inactive.
Screening COCCNC(=O)C1=C(N)C(C(=O)Nc2ccc(C)c(S(=O)(=O)N3CCCCC3)c2)SC1=Nc1ccc(C)cc1C (configuration not stated) returned SENP1 FRET inh inactive, NadD block 50, ATG4B inh inactive, UCH37 DUB inh inactive and GRIN3A LBD mod inactive.
`COc1ccc2ccccc2c1C=NNC(=O)c1ccccc1F` gave UCH37 DUB inh inactive.
Screening O=[N+]([O-])c1ccc(Nc2ccccc2)nc1 returned SENP1 FRET inh inactive, NadD block inactive, ATG4B inh inactive, UCH37 DUB inh inactive and GRIN3A LBD mod 12.
For COc1ccc(N2CCN(C(=O)c3ccc(CSc4ccccc4)cc3)CC2)cc1 the results were SENP1 FRET inh inactive, NadD block inactive, ATG4B inh inactive, UCH37 DUB inh inactive and GRIN3A LBD mod inactive.
O=C(Nc1cccc(Cl)c1)c1nc[nH]c1C(=O)NCCCNC(=O)c1[nH]cnc1C(=O)Nc1cccc(Cl)c1 was read as SENP1 FRET inh inactive, NadD block inactive, ATG4B inh inactive and GRIN3A LBD mod 22.6.
O=C(Nc1ccc(S(=O)(=O)Nc2cnc3ccccc3n2)cc1)c1ccc(Cl)c([N+](=O)[O-])c1 was read as SENP1 FRET inh inactive, NadD block inactive, ATG4B inh inactive, UCH37 DUB inh inactive and GRIN3A LBD mod 24.
For CCOC(=O)CCSc1nc(C)cc(C(F)(F)F)c1C#N the results were SENP1 FRET inh 76, NadD block inactive, ATG4B inh inactive, UCH37 DUB inh inactive and GRIN3A LBD mod inactive.
`C/C(=N/NC(=O)c1ccc(O)cc1)c1cccc([N+](=O)[O-])c1` gave SENP1 FRET inh inactive, NadD block inactive, ATG4B inh inactive and GRIN3A LBD mod 209.
O=C(CSc1nc2ccccc2n1CCc1ccccc1)c1ccc(O)c(O)c1 was read as SENP1 FRET inh inactive, NadD block 36, ATG4B inh inactive, UCH37 DUB inh inactive and GRIN3A LBD mod inactive.
Screening C(=NNC1=NCCN1)c1ccncc1 returned UCH37 DUB inh inactive.
For CC(=O)c1ccc(NS(=O)(=O)c2ccc([N+](=O)[O-])cc2)cc1 the results were SENP1 FRET inh inactive, NadD block inactive, ATG4B inh inactive and GRIN3A LBD mod inactive.
Screening Cc1[nH]n(-c2ccccc2)c(=O)c1C=NNC(=O)C1COc2ccccc2O1 (configuration not stated) returned UCH37 DUB inh inactive.
CCCc1c(C(=O)N/N=C/c2cccc3ccccc23)nnn1-c1nonc1N was read as SENP1 FRET inh inactive, NadD block inactive, ATG4B inh inactive and GRIN3A LBD mod 39.5.
`COc1cc(C)c2occ(C(C)=NO)c2c1` gave UCH37 DUB inh inactive.
Screening Nc1ccc(C(=O)Nc2ccc3nc(-c4cccnc4)[nH]c3c2)cc1 returned SENP1 FRET inh inactive, NadD block inactive, ATG4B inh inactive, UCH37 DUB inh inactive and GRIN3A LBD mod 13.
Screening CCOC(=O)CSc1nc2c(sc(=S)n2-c2ccccc2OC)c(=O)n1Cc1ccco1 returned SENP1 FRET inh inactive, NadD block inactive, ATG4B inh inactive, UCH37 DUB inh inactive and GRIN3A LBD mod 19.
For COc1ccc(C=NNC(=O)Cn2nnc3ccccc32)cc1OC the results were UCH37 DUB inh inactive.
Screening O=C(/C=C/c1ccc(Br)o1)OCc1nc2ccsc2c(=O)[nH]1 returned SENP1 FRET inh inactive, NadD block 53.5, ATG4B inh inactive and GRIN3A LBD mod inactive.
`Cc1ccsc1C=NNc1ccc(Cl)nn1` gave UCH37 DUB inh inactive.
For COc1ccc(C2=NOC(Cn3nc(-c4ccccc4)cc3C(=O)NCc3cccc(Br)c3)C2)cc1 (configuration not stated) the results were SENP1 FRET inh inactive, NadD block inactive, ATG4B inh inactive and GRIN3A LBD mod inactive.
Screening CCCN(CCC)Cc1c(C(=O)NN=Cc2ccsc2)nnn1-c1nonc1N returned UCH37 DUB inh inactive.
`Fc1ccc2nc(Nc3nc4c(F)cc(F)cc4s3)sc2c1` gave SENP1 FRET inh inactive, NadD block inactive, ATG4B inh inactive, UCH37 DUB inh inactive and GRIN3A LBD mod 34.
NC(=O)NC(=O)C[n+]1cccc(C=NO)c1 was read as UCH37 DUB inh inactive.

Bioassay records deposited in PubChem BioAssay by several laboratories.
